Measurements: ChEMBL document CHEMBL1126637, “Dicarboxylate diamide dimercaptide (N2S2) technetium-99m complexes: synthesis and biological evaluation as potential renal radiopharmaceuticals” (J Med Chem, 1993)
Values joined by “and” are separate entries in the source; they are usually repeats but may differ in a detail not shown here. Identical values can stand only once.

How the values were obtained:
Monkey [1] = assay: Percentage of counts in the pellet/total number of counts in both supernatant and pellet in monkey plasma (n=3); assay type: functional
Method in brief: (§1)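 Plasma from male cynomolgus monkey or male Sprague-Dawley rat blood (centrifuged 4000 rpm, 5 min). 99mTc complex in 50% ethanol/H2O (1 × 10^6 counts) incubated with 1 mL plasma at 37 °C for 30 min. Precipitation with 0.4 mL 10% trichloroacetic acid, centrifuged 4000 rpm 10 min, pellet washed twice with water. Bound = pellet counts/(pellet + supernatant + washes) counts; 3 determinations, mean ± SD.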

Rattus norvegicus [2] = organism: Rattus norvegicus; assay: Percentage of counts in the pellet/total number of counts in both supernatant and pellet in rat plasma (n=3); assay type: functional; method in brief: as §1
Rattus norvegicus [3] = organism: Rattus norvegicus; assay: Biodistribution of the [99mTc] complex with OIH in rat spleen at 60 min postinjection (3-4 rats used); assay type: ADME, organism-based; conditions: in vivo, 1 h
Method in brief: (§2)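 Male Sprague-Dawley rats (200-300 g), ketamine/xylazine anesthesia (80 mg/kg : 8 mg/kg), bladder cannulated with PE 50 tubing. Given iv via femoral vein 0.2 mL saline holding the 99mTc complex (20 µCi) co-injected with [131I]OIH (7 µCi). Percent injected dose per organ from comparing tissue radioactivity against dilutions of the injected dose, corrected for 131I spillover into the 99mTc channel; mean ±SD, 3-4 rats.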

Rattus norvegicus [4] = organism: Rattus norvegicus; assay: Biodistribution of the [99mTc] complex with OIH in rat heart at 10 min postinjection (3-4 rats used); assay type: ADME, organism-based; conditions: in vivo; method in brief: as §2
Rattus norvegicus [5] = organism: Rattus norvegicus; assay: Biodistribution of the [99mTc] complex with OIH in rat lung at 10 min postinjection (3-4 rats used); assay type: ADME, organism-based; conditions: in vivo; method in brief: as §2
Rattus norvegicus [6] = organism: Rattus norvegicus; assay: Biodistribution of the [99mTc] complex with OIH in rat heart at 60 min postinjection (3-4 rats used); assay type: ADME, organism-based; conditions: in vivo, 1 h; method in brief: as §2
Rattus norvegicus [7] = organism: Rattus norvegicus; assay: Biodistribution of the [99mTc] complex with OIH in rat intestines at 10 min postinjection (3-4 rats used); assay type: ADME, organism-based, Intestine; conditions: in vivo; method in brief: as §2
Rattus norvegicus [8] = organism: Rattus norvegicus; assay: Biodistribution of the [99mTc] complex in rat muscle at 10 min postinjection (3-4 rats used); assay type: ADME, organism-based, Muscle tissue; conditions: in vivo; method in brief: as §2
Rattus norvegicus [9] = organism: Rattus norvegicus; assay: Biodistribution of the [99mTc] complex with OIH in rat spleen at 10 min postinjection (mean +/- SD, 3-4 rats used); assay type: ADME, organism-based; conditions: in vivo; method in brief: as §2
Rattus norvegicus [10] = organism: Rattus norvegicus; assay: Biodistribution of the [99mTc] complex with OIH in rat intestines at 60 min postinjection (3-4 rats used); assay type: ADME, organism-based, Intestine; conditions: in vivo, 1 h; method in brief: as §2
Rattus norvegicus [11] = organism: Rattus norvegicus; assay: Biodistribution of the [99mTc] complex with OIH in rat muscle at 10 min postinjection (3-4 rats used); assay type: ADME, organism-based, Muscle tissue; conditions: in vivo; method in brief: as §2
Rattus norvegicus [12] = organism: Rattus norvegicus; assay: Biodistribution of the [99mTc] complex in rat heart at 60 min postinjection (3-4 rats used); assay type: ADME, organism-based; conditions: in vivo, 1 h; method in brief: as §2
Rattus norvegicus [13] = organism: Rattus norvegicus; assay: Biodistribution of the [99mTc] complex in rat blood at 60 min postinjection (3-4 rats used); assay type: ADME, organism-based; conditions: in vivo, 1 h; method in brief: as §2
Rattus norvegicus [14] = organism: Rattus norvegicus; assay: Biodistribution of the [99mTc] complex in rat spleen at 60 min postinjection (3-4 rats used); assay type: ADME, organism-based; conditions: in vivo, 1 h; method in brief: as §2
Rattus norvegicus [15] = organism: Rattus norvegicus; assay: Biodistribution of the [99mTc] complex with OIH in rat muscle at 60 min postinjection (3-4 rats used); assay type: ADME, organism-based, Muscle tissue; conditions: in vivo, 1 h; method in brief: as §2
Rattus norvegicus [16] = organism: Rattus norvegicus; assay: Biodistribution of the [99mTc] complex in rat spleen at 10 min postinjection (3-4 rats used); assay type: ADME, organism-based; conditions: in vivo; method in brief: as §2
Rattus norvegicus [17] = organism: Rattus norvegicus; assay: Biodistribution of the [99mTc] complex in rat liver at 60 min postinjection (3-4 rats used); assay type: ADME, organism-based; conditions: in vivo, 1 h; method in brief: as §2
Rattus norvegicus [18] = organism: Rattus norvegicus; assay: Biodistribution of the [99mTc] complex in rat lung at 60 min postinjection (3-4 rats used); assay type: ADME, organism-based; conditions: in vivo, 1 h; method in brief: as §2
Rattus norvegicus [19] = organism: Rattus norvegicus; assay: Biodistribution of the [99mTc] complex with OIH in rat lung at 60 min postinjection (3-4 rats used); assay type: ADME, organism-based; conditions: in vivo, 1 h; method in brief: as §2
Rattus norvegicus [20] = organism: Rattus norvegicus; assay: Biodistribution of the [99mTc] complex with OIH in rat kidney at 60 min postinjection (3-4 rats used); assay type: ADME, organism-based; conditions: in vivo, 1 h; method in brief: as §2
Rattus norvegicus [21] = organism: Rattus norvegicus; assay: Biodistribution of the [99mTc] complex in rat intestines at 60 min postinjection (3-4 rats used); assay type: ADME, organism-based, Intestine; conditions: in vivo, 1 h; method in brief: as §2
Rattus norvegicus [22] = organism: Rattus norvegicus; assay: Biodistribution of the [99mTc] complex with OIH in rat blood at 60 min postinjection (, 3-4 rats used); assay type: ADME, organism-based; conditions: in vivo, 1 h; method in brief: as §2
Rattus norvegicus [23] = organism: Rattus norvegicus; assay: Biodistribution of the [99mTc] complex with OIH in rat kidney at 10 min postinjection ( 3-4 rats used); assay type: ADME, organism-based; conditions: in vivo; method in brief: as §2
Rattus norvegicus [24] = organism: Rattus norvegicus; assay: Biodistribution of the [99mTc] complex in rat heart at 10 min postinjection (3-4 rats used); assay type: ADME, organism-based; conditions: in vivo; method in brief: as §2
Rattus norvegicus [25] = organism: Rattus norvegicus; assay: Biodistribution of the [99mTc] complex in rat liver at 10 min postinjection (3-4 rats used); assay type: ADME, organism-based; conditions: in vivo; method in brief: as §2
Rattus norvegicus [26] = organism: Rattus norvegicus; assay: Biodistribution of the [99mTc] complex with OIH in rat liver at 60 min postinjection (3-4 rats used); assay type: ADME, organism-based; conditions: in vivo, 1 h; method in brief: as §2
Rattus norvegicus [27] = organism: Rattus norvegicus; assay: Biodistribution of the [99mTc] complex in rat muscle at 60 min postinjection (3-4 rats used); assay type: ADME, organism-based, Muscle tissue; conditions: in vivo, 1 h; method in brief: as §2
Rattus norvegicus [28] = organism: Rattus norvegicus; assay: Biodistribution of the [99mTc] complex in rat lung at 10 min postinjection (3-4 rats used); assay type: ADME, organism-based; conditions: in vivo; method in brief: as §2
Monkey [29] = assay: Percentage of counts in the pellet/total number of counts in both supernatant and pellet in monkey plasma; assay type: functional, Cercopithecidae; method in brief: as §1
Rattus norvegicus [30] = organism: Rattus norvegicus; assay: Biodistribution of the [99mTc] complex in rat blood at 10 min postinjection (3-4 rats used); assay type: ADME, organism-based; conditions: in vivo; method in brief: as §2
Rattus norvegicus [31] = organism: Rattus norvegicus; assay: Biodistribution of the [99mTc] complex with OIH in rat liver at 10 min postinjection (3-4 rats used); assay type: ADME, organism-based; conditions: in vivo; method in brief: as §2
Rattus norvegicus [32] = organism: Rattus norvegicus; assay: Percentage of counts in the pellet/total number of counts in both supernatant and pellet in rat plasma; assay type: functional; method in brief: as §1
Rattus norvegicus [33] = organism: Rattus norvegicus; assay: Biodistribution of the [99mTc] complex in rat intestines at 10 min postinjection (3-4 rats used); assay type: ADME, organism-based, Intestine; conditions: in vivo; method in brief: as §2
Rattus norvegicus [34] = organism: Rattus norvegicus; assay: Biodistribution of the [99mTc] complex in rat kidney at 10 min postinjection (3-4 rats used); assay type: ADME, organism-based; conditions: in vivo; method in brief: as §2
Rattus norvegicus [35] = organism: Rattus norvegicus; assay: Biodistribution of the [99mTc] complex in rat kidney at 60 min postinjection (3-4 rats used); assay type: ADME, organism-based; conditions: in vivo, 1 h; method in brief: as §2
Rattus norvegicus [36] = organism: Rattus norvegicus; assay: Biodistribution of the [99mTc] complex with OIH in rat blood at 10 min postinjection (3-4 rats used); assay type: ADME, organism-based; conditions: in vivo; method in brief: as §2
Rattus norvegicus [37] = organism: Rattus norvegicus; assay: Biodistribution of the [99mTc] complex with OIH in rat intestine at 10 min postinjection (3-4 rats used); assay type: ADME, organism-based; conditions: in vivo; method in brief: as §2
Rattus norvegicus [38] = organism: Rattus norvegicus; assay: Biodistribution of the [99mTc] complex with OIH in rat blood at 60 min postinjection (3-4 rats used); assay type: ADME, organism-based; conditions: in vivo, 1 h; method in brief: as §2
Rattus norvegicus [39] = organism: Rattus norvegicus; assay: Biodistribution of the [99mTc] complex with OIH in rat spleen at 10 min postinjection (3-4 rats used); assay type: ADME, organism-based; conditions: in vivo; method in brief: as §2
Rattus norvegicus [40] = organism: Rattus norvegicus; assay: Biodistribution of the [99mTc] complex in with OIH rat kidney at 60 min postinjection (3-4 rats used); assay type: ADME, organism-based; conditions: in vivo, 1 h; method in brief: as §2
Rattus norvegicus [41] = organism: Rattus norvegicus; assay: Biodistribution of the [99mTc] complex with OIH in rat intestine at 60 min postinjection (3-4 rats used); assay type: ADME, organism-based; conditions: in vivo, 1 h; method in brief: as §2
Rattus norvegicus [42] = organism: Rattus norvegicus; assay: Biodistribution of the [99mTc] complex with OIH in rat kideny at 10 min postinjection (3-4 rats used); assay type: ADME, organism-based; conditions: in vivo; method in brief: as §2

Row | Molecule | Activity (Rattus norvegicus [2]) | Injected dose (Rattus norvegicus [3]) | Injected dose (Rattus norvegicus [4]) | Injected dose (Rattus norvegicus [5]) | Injected dose (Rattus norvegicus [8]) | Injected dose (Rattus norvegicus [12]) | Injected dose (Rattus norvegicus [13]) | Injected dose (Rattus norvegicus [14]) | Injected dose (Rattus norvegicus [16]) | Injected dose (Rattus norvegicus [17]) | Injected dose (Rattus norvegicus [18]) | Injected dose (Rattus norvegicus [21]) | Injected dose (Rattus norvegicus [24]) | Injected dose (Rattus norvegicus [25]) | Injected dose (Rattus norvegicus [27]) | Injected dose (Rattus norvegicus [28]) | Injected dose (Rattus norvegicus [30]) | Injected dose (Rattus norvegicus [33]) | Injected dose (Rattus norvegicus [34]) | Injected dose (Rattus norvegicus [35]) | other results
1 | [sequence] | 30.3% | – | – | – | – | – | – | – | – | – | – | – | – | – | – | – | – | – | – | – | Activity (Monkey [1]; Cercopithecidae): 35.2%
2 | COC(=O)CC(SC(=O)c1ccccc1)C(=O)NCCNC(=O)C(CC(=O)OC)SC(=O)c1ccccc1 (centres undefined) | – | < 0.1% | < 0.1% | 0.3% | 26.9% | 0.2% | 16.4% | 0.1% | 0.3% | 3.1% | 0.7% | 1.3% | 0.4% | 5% | 21.1% | 1.2% | 26.7% | 1.7% | 4.3% | 2.1% | Injected dose (Rattus norvegicus [6]): < 0.1%; Injected dose (Rattus norvegicus [7]): 1.4%; Injected dose (Rattus norvegicus [9]): 0.1%; Injected dose (Rattus norvegicus [10]): 0.8%; Injected dose (Rattus norvegicus [11]): 9.9%; Injected dose (Rattus norvegicus [15]): 1.6%; Injected dose (Rattus norvegicus [19]): < 0.1%; Injected dose (Rattus norvegicus [20]): 0.6%; Injected dose (Rattus norvegicus [22]): 0.6%; Injected dose (Rattus norvegicus [23]): 6.9%; Injected dose (Rattus norvegicus [26]): 0.3%; Activity (Monkey [29]): 26.2%; Injected dose (Rattus norvegicus [31]): 2.5%; Activity (Rattus norvegicus [32]): 31.1%; Injected dose (Rattus norvegicus [36]): 5.3%
3 | CCOC(=O)C(SC(=O)c1ccccc1)C(=O)NCCNC(=O)C(SC(=O)c1ccccc1)C(=O)OCC (centres undefined) | 21.4% | 0.9% and 0.2% and 0.4% and 2% and 1.6% and < 0.1% | – | – | 23.6% | 0.2% | 13.1% | 0.1% | 0.2% | 5% | 0.7% | 1.3% | 0.4% | 4.9% | 21.5% | 0.9% | 24% | 1.6% | 6% | 4% | Activity (Monkey [1]): 21.9%
4 | COC(=O)C(CC(=O)NCCNC(=O)CC(SC(=O)c1ccccc1)C(=O)OC)SC(=O)c1ccccc1 (centres undefined) | 22% | < 0.1% | 0.1% | 0.2% | 22.8% | 0.3% | 15.2% | 0.1% | 0.2% | 3% | 0.7% | 1.7% | 0.4% | 5% | 20.4% | 1.1% | 26.2% | 1.4% | 5.3% | 1.9% | Injected dose (Rattus norvegicus [37]): 1.6%; Injected dose (Rattus norvegicus [6]): < 0.1%; Injected dose (Rattus norvegicus [11]): 7.9%; Injected dose (Rattus norvegicus [38]): 0.5%; Injected dose (Rattus norvegicus [15]): 1.6%; Injected dose (Rattus norvegicus [39]): < 0.1%; Injected dose (Rattus norvegicus [19]): < 0.1%; Activity (Monkey [1]): 26.5%; Injected dose (Rattus norvegicus [26]): 0.5%; Injected dose (Rattus norvegicus [40]): 0.5%; Injected dose (Rattus norvegicus [41]): 1.6%; Injected dose (Rattus norvegicus [31]): 3.3%; Injected dose (Rattus norvegicus [42]): 9.9%; Injected dose (Rattus norvegicus [36]): 4.4%
